Series [1] relates to Pseudomonas aeruginosa PAO1. Briefly: Inhibition of PqsR in Pseudomonas aeruginosa PAO1 harboring GFP fused pqsA at 125 ug/ml measured every 15 mins for 6 to 8 hrs by reporter assay relative to control. The following applies: dose 125.0 µg/ml, time 6-8 hrs. Summed up:
(§1)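 PAO1 carrying PqsR-regulated pqsA promoter–gfp fusion; overnight culture in Mueller Hinton broth exposed to serially diluted compounds (40 mM DMSO stocks, diluted in medium) at 37 °C with intermittent shaking. GFP fluorescence and OD600 read every 15 min for at least 6–8 h; fluorescence normalised to OD600. Negative control: medium with 1.25% DMSO. Run in triplicate.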

Series [2] can be described thus: Inhibition of PqsR in Pseudomonas aeruginosa PAO1 harboring GFP fused pqsA measured every 15 mins for 6 to 8 hrs by reporter assay. The essentials:
as §1

Series [3] deals with Pseudomonas aeruginosa. Nature of the series: Antibiofilm activity against Pseudomonas aeruginosa ATCC 25619 assessed as decrease in bacterial co-aggregation at 150 to 400 uM measured after 24 hrs by phase contrast microscopic analysis. It is filed as functional, organism-based. The following applies: dose 150-400 µM. The essentials:
(§2)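 Overnight TSB cultures resuspended to OD600 0.1 ± 0.02 in TSB. Biofilms grown 24 h at 37 °C, 100 rpm with compound at 250 µM or DMSO control. Washed twice with PBS to remove loosely adhered cells. Imaged by phase contrast microscopy to assess biofilm morphology and aggregation.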

The subject of series [4] is Pseudomonas aeruginosa. Briefly: Antibiofilm activity against Pseudomonas aeruginosa PAO1 assessed as decrease in bacterial co-aggregation at 150 to 400 uM measured after 24 hrs by phase contrast microscopic analysis. It counts as functional, organism-based. The following applies: dose 150-400 µM. The essentials:
as §2

In series [5] the test system is Pseudomonas aeruginosa. Briefly: Antibiofilm activity against Pseudomonas aeruginosa ATCC 25619 assessed as decrease in bacterial co-aggregation at 150 to 400 uM measured […] by microscopic analysis (reference value: 23 %). It counts as functional. Details: scale not given: the % may be the effect or the level left. The following applies: dose 150-400 µM.

The subject of series [6] is Pseudomonas aeruginosa. Briefly: Antibiofilm activity against Pseudomonas aeruginosa PAO1 assessed as decrease in bacterial co-aggregation at 150 to 400 uM measured […] by microscopic analysis (reference value: 26 %). It counts as functional. Details: scale not given: the % may be the effect or the level left. The following applies: dose 150-400 µM.
For series [7], the system named is Pseudomonas aeruginosa. Briefly: Antibiofilm activity against Pseudomonas aeruginosa ATCC 25619 assessed as reduction in biomass at 250 to 400 uM measured after 48 hrs by crystal violet staining based assay relative to control. The following applies: dose 250-400 µM. It counts as functional. Summed up: (§3)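 Biofilms started from TSB-grown cultures at OD600 0.1 ± 0.02 with compound (250 and 400 µM) or DMSO control. Incubated 48 h at 37 °C, 100 rpm, then washed with PBS. Stained with 0.1% (w/v) crystal violet for 1 h at 37 °C, 150 rpm, washed three times and dried. Dye dissolved in 80% ethanol and read at OD550. Biomass expressed as % decrease versus DMSO control, set at 100%.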

Series [8] relates to Pseudomonas aeruginosa. Nature of the series: Antibiofilm activity against Pseudomonas aeruginosa PAO1 assessed as reduction in biomass at 250 to 400 uM measured after 48 hrs by crystal violet staining based assay relative to control. It counts as functional. The following applies: dose 250-400 µM. The essentials:
as §3

Series [9] can be described thus: Inhibition of planktonic growth of Pseudomonas aeruginosa PAO1 up to 125 ug/ml incubated for 24 hrs. The following applies: dose <=125 µg/ml. The essentials: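 PAO1 at 5×10^5 CFU/mL in MHB. Compound added from 10 mg/mL DMSO stock, up to 125 µg/mL final. Incubated 24 h at 37 °C with intermittent agitation, OD600 read every 15 min. DMSO (1.25%) as control. One experiment per compound with three technical replicates.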

These results are taken from ChEMBL document CHEMBL4680345, “Thioether-linked dihydropyrrol-2-one analogues as PqsR antagonists against antibiotic resistant Pseudomonas aeruginosa” (Bioorg Med Chem, 2021).

Active and inactive are the calls of the source. No cut-off for these calls is given here.

`O=C1C=C(c2ccc(F)cc2)/C(=C/Sc2ccccn2)N1`: the inhibition in series [1] turned out to be 63%. This molecule also gave an IC50 in series [2] of 32 µM. Besides, the outcome in the series with Pseudomonas aeruginosa [3] and in the series on Pseudomonas aeruginosa [4] was Active. Besides, the Activity in the series on Pseudomonas aeruginosa [5] is reported as 11%; in the series on Pseudomonas aeruginosa [6], 13%. Further, the “inhibition (INH)” value in the series on Pseudomonas aeruginosa [7] and in the series on Pseudomonas aeruginosa [8] was 20% each time. Further, in series [9], the “growth inhibition (GI)” value was “Non-Toxic”.

As for `O=C1C=C(c2ccc(Br)cc2)/C(=C/Sc2ccccc2)N1`, in series [1], the inhibition turned out to be 52%.

`O=C1C=C(c2ccc(F)cc2)/C(=C/Sc2ccc(Cl)cc2)N1` displayed an inhibition in series [1] of 46%.

In [1], `O=C1C=C(c2ccc(F)cc2)/C(=C/Sc2ccccc2)N1` registered an inhibition of 45%.

Take `CCCS/C=C1\NC(=O)C=C1c1ccccc1F`: in series [1], the inhibition amounted to 7%.

Regarding `O=C1C=C(c2ccccc2F)/C(=C/Sc2ccc(Cl)cc2)N1`, the inhibition in series [1] was found to be 55%.

Take `O=C1C=C(c2ccccc2F)/C(=C/Sc2ccccn2)N1`: the inhibition in series [1] was 40%.

For the molecule `CCCS/C=C1\NC(=O)C=C1c1ccc(Br)cc1`, the inhibition in series [1] was 62%. The same molecule had a 50% inhibitory concentration (IC50) in [2] of 100 µM. For the same molecule, the result with Pseudomonas aeruginosa [3] and in the series with Pseudomonas aeruginosa [4] was Active. The results for the Activity in the series on Pseudomonas aeruginosa [5] and in the series on Pseudomonas aeruginosa [6] were 11% and 13%, respectively. In addition, the “inhibition (INH)” value with Pseudomonas aeruginosa [7] and in the series with Pseudomonas aeruginosa [8] was 20% throughout. For the same molecule, in series [9], the “growth inhibition (GI)” value is on record as “Non-Toxic”.

As to `O=C1C=C(c2ccc(Cl)cc2)/C(=C/Sc2ccccn2)N1`, in series [1], the inhibition was 18%.

`O=C1C=C(c2ccccc2)/C(=C/Sc2ccc(Cl)cc2)N1` registered an inhibition in [1] of 43%.

On to `O=C1C=C(c2ccccc2)/C(=C/Sc2ccccn2)N1`, for which, in [1], the inhibition was 53%.

In series [1], `O=C1C=C(c2ccc(Br)cc2)/C(=C/Sc2ccc(Cl)cc2)N1` had an inhibition of 33%.

Regarding `O=C1C=C(c2ccc(Br)cc2)/C(=C/Sc2ccccn2)N1`, the inhibition in [1] is 20%.

In turn, `O=C1C=C(c2cccc(F)c2)/C(=C/Sc2ccccn2)N1` showed an inhibition in series [1] of 47%.

In series [1], `O=C1C=C(c2ccccc2)/C(=C/Sc2ccccc2)N1` registered an inhibition of 52%.

As for `CCCS/C=C1\NC(=O)C=C1c1ccccc1`, in series [1], the inhibition was found to be 20%.

Molecule `O=C1C=C(c2ccccc2F)/C(=C/Sc2ccccc2)N1` yielded an inhibition in [1] of 42%.

`CCCS/C=C1\NC(=O)C=C1c1ccc(Cl)cc1` returned an inhibition in series [1] of 59%. This molecule came in with an IC50 in series [2] of 90 µM.

Take `O=C1C=C(c2ccc(Cl)cc2)/C(=C/Sc2ccc(Cl)cc2)N1`: the inhibition in [1] was 36%.

`O=C1C=C(c2ccc(Cl)cc2)/C(=C/Sc2ccccc2)N1`: the inhibition in series [1] is 45%.
